Measured values taken from ChEMBL document CHEMBL1131442 (J Med Chem, 1998).

Assays:
Cannabinoid receptor 2 = Cannabinoid receptor 2 (Mus musculus, UniProt P47936); test: Binding affinity towards Cannabinoid receptor 2 from mouse spleen membranes using 0.8 nM [3H]CP-55940 as radioligand; format: tissue-based
How it was run: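 Mouse spleen membranes, no PMSF pretreatment (amidase absent). Each well held ~30 μg membrane in TME (25 mM Tris-HCl, 5 mM MgCl2, 1 mM EDTA, pH 7.4) with 0.1% fatty acid-free BSA, 0.8 nM [3H]CP-55,940 and varied analogue concentrations, 1 h. Bound ligand was collected on GF/C filters and counted by scintillation.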

Cannabinoid receptor 1 [1] = biological target: T1, Cannabinoid receptor 1 (Rattus norvegicus, UniProt P20272); test: Binding affinity towards cannabinoid receptor 1 from rat forebrain membranes in the absence of phenylmethanesulfonylfluoride (PMSF) using 0.8 nM [3H]CP-55940 as radioligand; parameters: species or system Membrane
T1 sequence (P20272 whole entry): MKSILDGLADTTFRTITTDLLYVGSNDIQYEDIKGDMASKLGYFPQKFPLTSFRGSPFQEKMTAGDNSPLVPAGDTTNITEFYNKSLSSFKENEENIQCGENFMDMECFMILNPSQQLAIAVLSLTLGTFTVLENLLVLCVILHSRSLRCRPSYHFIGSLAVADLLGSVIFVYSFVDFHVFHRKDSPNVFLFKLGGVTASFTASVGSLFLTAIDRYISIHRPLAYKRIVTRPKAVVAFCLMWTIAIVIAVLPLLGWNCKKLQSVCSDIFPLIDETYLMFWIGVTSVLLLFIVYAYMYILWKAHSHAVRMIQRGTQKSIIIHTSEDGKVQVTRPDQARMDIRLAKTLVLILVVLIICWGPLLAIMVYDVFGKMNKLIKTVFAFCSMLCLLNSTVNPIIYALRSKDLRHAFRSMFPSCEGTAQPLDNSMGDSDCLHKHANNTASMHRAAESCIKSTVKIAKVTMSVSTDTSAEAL
How it was run: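 Rat forebrain membranes were used without PMSF treatment. Bound ligand was separated by filtration and counted by scintillation. IC50 from nonlinear regression was converted to Ki by Cheng–Prusoff.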

Cannabinoid receptor 1 [2] = biological target: T1, Cannabinoid receptor 1; test: Binding affinity towards cannabinoid receptor 1 from rat forebrain membranes in the presence of phenylmethanesulfonylfluoride (PMSF) using 0.8 nM [3H]CP-55940 as radioligand; parameters: species or system Membrane
Rattus norvegicus [3] = species on record: Rattus norvegicus; test: Effective concentration required for stimulation of [35S]GTP-gamma-S, binding in rat microsomal membranes; format: functional
How it was run: (§1)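 Rat brain membranes (cerebellum removed) were sucrose-gradient purified. Membrane (40–50 μg protein) was incubated 1 h at 30 °C in 10 mM Tris, 100 mM NaCl, 5 mM MgCl2, 0.1% BSA with GDP, [35S]GTPγS and eight analogue concentrations. Nonspecific binding was defined with 10 μM GTPγS, and buffer alone set the baseline. Bound label was collected on GF/B filters and counted. Two experiments were run, each point in […].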

Rattus norvegicus [4] = species on record: Rattus norvegicus; test: Maximal stimulation of [35S]GTP-gamma-S, binding in rat microsomal membranes expressed as Emax; format: functional; how it was run: as §1
Rattus norvegicus [5] = species on record: Rattus norvegicus; test: Effective concentration required for stimulation of [35S]GTP-gamma-S, binding in rat microsomal membranes expressed as log EC50; format: functional; how it was run: as §1

Cannabinoid receptor 2, sequence (P47936 whole entry): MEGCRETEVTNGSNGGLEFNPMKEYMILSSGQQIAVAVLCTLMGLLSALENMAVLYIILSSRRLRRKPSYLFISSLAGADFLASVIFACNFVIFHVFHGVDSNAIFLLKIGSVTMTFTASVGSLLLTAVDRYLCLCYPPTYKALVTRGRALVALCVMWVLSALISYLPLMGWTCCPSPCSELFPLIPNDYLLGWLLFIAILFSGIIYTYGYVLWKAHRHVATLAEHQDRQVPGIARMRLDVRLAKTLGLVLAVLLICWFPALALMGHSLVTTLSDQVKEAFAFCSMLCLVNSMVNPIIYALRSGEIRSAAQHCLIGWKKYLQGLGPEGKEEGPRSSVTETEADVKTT

Row | Compound | Ki (Cannabinoid receptor 2) [µM] | Ki (Cannabinoid receptor 1 [1]) [µM] | Ki (Cannabinoid receptor 1 [2]) [µM] | EC50 (Rattus norvegicus [3]) [µM] | Emax (Rattus norvegicus [4]) [%] | EC50 (Rattus norvegicus [5]) [µM]
1 | CCCCC/C=C\C/C=C\CCCCCCCC1=NCCO1 | 20 |  |  |  |  | 
2 | CCCCC/C=C\C/C=C\C/C=C\C/C=C\CCCC(=O)NC(C)(C)C | 1.14 | 0.105 | 0.0512 |  |  | 
3 | CCCCC/C=C\C/C=C\C/C=C\C/C=C\CCCC1=N[C@H](C)CO1 | 6800 | 0.679 |  |  |  | 
4 | C=CCNC(=O)CCC/C=C\C/C=C\C/C=C\C/C=C\CCCCC | 0.226 | 2.98 | 0.00991 |  |  | 
5 | CCCCC/C=C\C/C=C\C/C=C\C/C=C\CCCC(=O)N[C@H](C)CC | 1.33 | 0.143 | 0.0736 |  |  | 
6 | CCCCC/C=C\C/C=C\C/C=C\C/C=C\CCCC(=O)NC[C@@H](C)O | 1.79 | 0.63 | 0.13 |  |  | 
7 | Cc1c(C(=O)c2cccc3ccccc23)c2cccc3c2n1[C@H](CN1CCOCC1)CO3 [WIN-552122] |  |  |  | 0.18 | 150 | 
8 | CCCCC/C=C\C/C=C\CCCCCCCC(=O)NCCO [LINOLEOYLETHANOLAMIDE] | 25 |  |  |  |  | 
9 | CCCCC/C=C\C/C=C\C/C=C\C/C=C\CCCCNC(=O)COC(C)=O | > 10 | 0.419 |  |  |  | 
10 | CCCCCCC(C)(C)c1ccc([C@@H]2C[C@H](O)CC[C@H]2CCCO)c(O)c1 [CP-55940] |  |  |  | 0.1 | 145 | 20000
11 | CCCCC/C=C\C/C=C\C/C=C\C/C=C\CCCC(=O)N[C@@H](C)CO | 8.22 |  |  |  |  | 
12 | CCCCC/C=C\C/C=C\C/C=C\C/C=C\CCCC(=O)NCCCl | 0.195 | 3.4 | 0.00529 | 0.42 | 162 | 
13 | CCCCC/C=C\C/C=C\C/C=C\C/C=C\CCCC(=O)NCC(C)C | 0.84 | 0.0981 | 0.0902 |  |  | 
14 | CCCCCCCC/C=C\CCCCCCCC(=O)N[C@H](C)CO | 26 | 33 | 19 |  |  | 
15 | CCCCC/C=C\C/C=C\C/C=C\C/C=C\CCCC(=O)NCCCCl | 0.193 | 0.387 | 0.0256 |  |  | 
16 | CCCCC/C=C\C/C=C\C/C=C\C/C=C\CCCC(=O)NC[C@H](C)O | 0.771 | 0.11 | 0.0356 |  |  | 
17 | CCCCCCCC/C=C\CCCCCCCC1=NCCO1 | 31 | 14 |  |  |  | 
18 | CCCCC/C=C\C/C=C\C/C=C\C/C=C\CCCC(=O)NC(C)CC (stereo not drawn) | 2.2 | 0.158 | 0.0832 |  |  | 
19 | CCCCCCCC/C=C\CCCCCCCC(=O)NCCO [OLEOYLETHANOLAMIDE] | 31 | 44 |  |  |  | 
20 | C#CCNC(=O)CCC/C=C\C/C=C\C/C=C\C/C=C\CCCCC | 0.29 | 4.9 | 0.0108 | 0.1 | 143 | 20000
21 | CCCCC/C=C\C/C=C\C/C=C\C/C=C\CCCC(=O)NCCF | 0.908 | 4.64 | 0.0267 |  |  | 
22 | CCCCC/C=C\C/C=C\C/C=C\C/C=C\CCCC(=O)N[C@@H](C)CC | 3.2 |  | 0.287 |  |  | 
23 | CCCCC/C=C\C/C=C\C/C=C\C/C=C\CCCC(=O)N[C@H](C)CO [METHANANDAMIDE] | 0.868 |  |  | 0.33 | 148 | 
24 | CCCCC/C=C\C/C=C\C/C=C\C/C=C\CCCC(=O)NCC(F)(F)F | 0.718 | 2.38 | 0.0362 |  |  | 
25 | CCCCC/C=C\C/C=C\CCCCCCCC(=O)N[C@H](C)CO | 21 | 21 | 21 |  |  | 
